Measured values as given in ChEMBL document CHEMBL2346534, “Design, synthesis and in vitro anti-proliferative activity of 4,6-quinazolinediamines as potent EGFR-TK inhibitors” (Eur J Med Chem, 2013).

Assays:
Type in all cases: functional
[1] = test system: KM12; assay: Cytotoxicity against human KM12 cells assessed as cell growth at 10^-5 M after 48 hrs by SRB assay; conditions: KM12, 48 h, read-out: Activity
How it was run: (§1)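 NCI 60 single-dose screen at 10^-5 M. Cells in RPMI 1640 with 5% FBS and 2 mM L-glutamine, preincubated 24 h at 37 °C/5% CO2. Drug from DMSO stock, then 48 h exposure. TCA fixation, SRB staining, absorbance at 515 nm. Result given as percent growth of treated cells relative to untreated control.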

[2] = test system: UACC-62; assay: Cytotoxicity against human UACC62 cells assessed as cell growth at 10^-5 M after 48 hrs by SRB assay; conditions: UACC-62, 48 h, read-out: Activity
How it was run: (§2)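 NCI primary single-dose screen at 10^-5 M. Cells grown in RPMI 1640 with 5% FBS and 2 mM L-glutamine, given 24 h before drug addition, then 48 h exposure at 37 °C, 5% CO2. Cells TCA-fixed, stained with SRB, read at 515 nm. Reported as percent growth of treated cells relative to untreated controls.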

[3] = test system: HOP-92; assay: Cytotoxicity against human HOP92 cells assessed as cell growth at 10^-5 M after 48 hrs by SRB assay; conditions: HOP-92, 48 h, read-out: Activity; how it was run: as §1
[4] = test system: TK-10; assay: Cytotoxicity against human TK10 cells assessed as cell growth at 10^-5 M after 48 hrs by SRB assay; conditions: TK-10, 48 h, read-out: Activity; how it was run: as §2
[5] = test system: SK-OV-3; assay: Cytotoxicity against human SKOV3 cells assessed as cell growth at 10^-5 M after 48 hrs by SRB assay; conditions: SK-OV-3, 48 h, read-out: Activity
How it was run: (§3)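 NCI 60-panel single-dose primary screen at 10^-5 M. Cells are grown in RPMI 1640 with 5% FBS and 2 mM L-glutamine and preincubated 24 h at 37 °C. Drug exposure is 48 h. Cells are TCA-fixed, stained with SRB and absorbance is read at 515 nm. Results are reported as percent growth of treated cells versus untreated controls, corrected using time-zero plates.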

[6] = test system: HCC 2998; assay: Cytotoxicity against human HCC2998 cells assessed as cell growth at 10^-5 M after 48 hrs by SRB assay; conditions: HCC 2998, 48 h, read-out: Activity; how it was run: as §1
[7] = test system: A549; assay: Cytotoxicity against human A549 cells assessed as cell growth at 10^-5 M after 48 hrs by SRB assay; conditions: A549, 48 h, read-out: Activity; how it was run: as §1
[8] = test system: CAKI-1; assay: Cytotoxicity against human Caki1 cells assessed as cell growth at 10^-5 M after 48 hrs by SRB assay; conditions: CAKI-1, 48 h, read-out: Activity; how it was run: as §1
[9] = test system: LOX IMVI; assay: Cytotoxicity against human LOXIMVI cells assessed as cell growth at 10^-5 M after 48 hrs by SRB assay; conditions: read-out: Activity; how it was run: as §1
[10] = test system: DU-145; assay: Cytotoxicity against human DU145 cells assessed as cell growth at 10^-5 M after 48 hrs by SRB assay; conditions: DU-145, 48 h, read-out: Activity; how it was run: as §1
[11] = test system: HCT-15; assay: Cytotoxicity against human HCT15 cells assessed as cell growth at 10^-5 M after 48 hrs by SRB assay; conditions: HCT-15, 48 h, read-out: Activity; how it was run: as §1
[12] = test system: MCF7; assay: Cytotoxicity against human MCF7 cells assessed as cell growth at 10^-5 M after 48 hrs by SRB assay; conditions: MCF7, 48 h, read-out: Activity; how it was run: as §1
[13] = test system: NCI-H460; assay: Cytotoxicity against human NCI-H460 cells assessed as cell growth at 10^-5 M after 48 hrs by SRB assay; conditions: NCI-H460, 48 h, read-out: Activity; how it was run: as §3
[14] = Cytotoxicity against human NCI-ADR-RES cells assessed as cell growth at 10^-5 M after 48 hrs by SRB assay; conditions: read-out: Activity; how it was run: as §3
[15] = test system: COLO 205; assay: Cytotoxicity against human COLO205 cells assessed as cell growth at 10^-5 M after 48 hrs by SRB assay; conditions: COLO 205, 48 h, read-out: Activity; how it was run: as §1
[16] = test system: UACC-257; assay: Cytotoxicity against human UACC257 cells assessed as cell growth at 10^-5 M after 48 hrs by SRB assay; conditions: UACC-257, 48 h, read-out: Activity; how it was run: as §2
[17] = test system: U-251; assay: Cytotoxicity against human U251 cells assessed as cell growth at 10^-5 M after 48 hrs by SRB assay; conditions: U-251, 48 h, read-out: Activity; how it was run: as §2
[18] = test system: PC-3; assay: Cytotoxicity against human PC3 cells assessed as cell growth at 10^-5 M after 48 hrs by SRB assay; conditions: PC-3, 48 h, read-out: Activity; how it was run: as §3
[19] = test system: HT-29; assay: Cytotoxicity against human HT-29 cells assessed as cell growth at 10^-5 M after 48 hrs by SRB assay; conditions: HT-29, 48 h, read-out: Activity; how it was run: as §1
[20] = test system: CCRF-CEM; assay: Cytotoxicity against human CCRF-CEM cells assessed as cell growth at 10^-5 M after 48 hrs by SRB assay; conditions: read-out: Activity; how it was run: as §1
[21] = test system: SK-MEL-2; assay: Cytotoxicity against human SK-MEL-2 cells assessed as cell growth at 10^-5 M after 48 hrs by SRB assay; conditions: SK-MEL-2, 48 h, read-out: Activity; how it was run: as §3
[22] = test system: 786-0; assay: Cytotoxicity against human 786-0 cells assessed as cell growth at 10^-5 M after 48 hrs by SRB assay; conditions: 786-0, 48 h, read-out: Activity; how it was run: as §1
[23] = test system: NCI-H23; assay: Cytotoxicity against human NCI-H23 cells assessed as cell growth at 10^-5 M after 48 hrs by SRB assay; conditions: NCI-H23, 48 h, read-out: Activity; how it was run: as §3
[24] = test system: SF-268; assay: Cytotoxicity against human SF268 cells assessed as cell growth at 10^-5 M after 48 hrs by SRB assay; conditions: SF-268, 48 h, read-out: Activity; how it was run: as §3
[25] = test system: A498; assay: Cytotoxicity against human A498 cells assessed as cell growth at 10^-5 M after 48 hrs by SRB assay; conditions: A498, 48 h, read-out: Activity; how it was run: as §1
[26] = test system: IGROV-1; assay: Cytotoxicity against human IGROV1 cells assessed as cell growth at 10^-5 M after 48 hrs by SRB assay; conditions: IGROV-1, 48 h, read-out: Activity; how it was run: as §1
[27] = test system: K562; assay: Cytotoxicity against human K562 cells assessed as cell growth at 10^-5 M after 48 hrs by SRB assay; conditions: K562, 48 h, read-out: Activity; how it was run: as §1
[28] = test system: SF-539; assay: Cytotoxicity against human SF539 cells assessed as cell growth at 10^-5 M after 48 hrs by SRB assay; conditions: SF-539, 48 h, read-out: Activity; how it was run: as §3
[29] = test system: T47D; assay: Cytotoxicity against human T47D cells assessed as cell growth at 10^-5 M after 48 hrs by SRB assay; conditions: read-out: Activity; how it was run: as §2
[30] = test system: SW-620; assay: Cytotoxicity against human SW620 cells assessed as cell growth at 10^-5 M after 48 hrs by SRB assay; conditions: SW-620, 48 h, read-out: Activity; how it was run: as §2

Row | SMILES | growth at 10 µM [1] [%] | growth at 10 µM [2] [%] | growth at 10 µM [4] [%] | growth at 10 µM [5] [%] | growth at 10 µM [6] [%] | growth at 10 µM [7] [%] | growth at 10 µM [8] [%] | growth at 10 µM [9] [%] | growth at 10 µM [10] [%] | growth at 10 µM [11] [%] | growth at 10 µM [12] [%] | growth at 10 µM [13] [%] | growth at 10 µM [14] [%] | growth at 10 µM [15] [%] | growth at 10 µM [16] [%] | growth at 10 µM [17] [%] | growth at 10 µM [18] [%] | growth at 10 µM [19] [%] | growth at 10 µM [20] [%] | growth at 10 µM [22] [%] | also measured
1 | C#Cc1cccc(Nc2ncnc3ccc(N/C=C(\C#N)C(=O)OCC)cc23)c1 | 98.1 | 104 | 65.5 | 97 | 102 | 85.1 | 56.1 | 103 | 69.9 | 94.2 | 96.8 | 100 | 100 | 104 | 99.8 | 85.4 | 91.4 | 98 | 103 | 91.7 | growth at 10 µM [3]: 90.3%; growth at 10 µM [21]: 123%; growth at 10 µM [23]: 98.2%; growth at 10 µM [24]: 94.4%; growth at 10 µM [25]: 82.5%; growth at 10 µM [26]: 77.4%; growth at 10 µM [27]: 96.4%; growth at 10 µM [28]: 97.8%; growth at 10 µM [29]: 73.4%; growth at 10 µM [30]: 105%
2 | NC(=O)Nc1ccc2ncnc(Nc3ccc(Cl)cc3)c2c1 | 98.5 | 87.9 | 26.5 | 30.2 | 97.9 | 72.5 | 40.1 | 95.5 | 52 | 93.1 | 86.5 | 88 | 88.7 | 101 | 100 | 95.7 | 79 | 91.6 | 96 | 85.9 | growth at 10 µM [3]: 74.2%; growth at 10 µM [21]: 127%; growth at 10 µM [23]: 100%; growth at 10 µM [24]: 79.7%; growth at 10 µM [25]: 43.4%; growth at 10 µM [26]: 61%; growth at 10 µM [27]: 71.4%; growth at 10 µM [28]: 95.7%; growth at 10 µM [29]: 61.6%; growth at 10 µM [30]: 99.1%
3 | NC(=O)Nc1ccc2ncnc(Nc3cccc(O)c3)c2c1 | 96.1 | 105 | 103 | 87.5 | 102 | 93.5 | 84.8 | 101 | 90.4 | 108 | 97.3 | 108 | 96.8 | 94.7 | 99.8 | 87.8 | 102 | 106 | 108 | 92.6 | growth at 10 µM [3]: 78%; growth at 10 µM [23]: 100%; growth at 10 µM [24]: 85.4%; growth at 10 µM [25]: 77.4%; growth at 10 µM [26]: 107%; growth at 10 µM [27]: 103%; growth at 10 µM [28]: 109%; growth at 10 µM [29]: 76.6%; growth at 10 µM [30]: 99.1%
4 | CCOC(=O)/C(C#N)=C\Nc1ccc2ncnc(Nc3ccc(Cl)cc3)c2c1 | 74 | 103 | 51.3 | 85 | 101 | 66.1 | 32.6 | 87.5 | 49.2 | 84.9 | 111 | 70 | 72 | 102 | 108 | 84.7 | 60.6 | 86.3 | 50.1 | 83.1 | growth at 10 µM [21]: 105%; growth at 10 µM [23]: 92.5%; growth at 10 µM [24]: 76.1%; growth at 10 µM [25]: 53.1%; growth at 10 µM [26]: 52.4%; growth at 10 µM [27]: 61.4%; growth at 10 µM [28]: 103%; growth at 10 µM [29]: 72.7%; growth at 10 µM [30]: 97.3%
